# Measured values: ChEMBL document CHEMBL3526056, “Characterization of in vitro glucuronidation clearance of a range of drugs in human kidney microsomes: comparison with liver and intestinal glucuronidation and impact of albumin” (Drug Metab Dispos, 2012)
# What was measured:
# [1] = Clearance in iv dosed human; format: ADME, organism-based; details: in vivo
# [2] = target: T1, UDP-glucuronosyltransferase 1A9 (Homo sapiens, UniProt O60656); test: Drug metabolism in human kidney microsomes assessed as UGT1A9-mediated unbound intrinsic glucuronidation clearance at 1 uM after 30 to 60 mins by LC-MS/MS analysis; format: ADME
# T1 sequence (O60656 whole entry): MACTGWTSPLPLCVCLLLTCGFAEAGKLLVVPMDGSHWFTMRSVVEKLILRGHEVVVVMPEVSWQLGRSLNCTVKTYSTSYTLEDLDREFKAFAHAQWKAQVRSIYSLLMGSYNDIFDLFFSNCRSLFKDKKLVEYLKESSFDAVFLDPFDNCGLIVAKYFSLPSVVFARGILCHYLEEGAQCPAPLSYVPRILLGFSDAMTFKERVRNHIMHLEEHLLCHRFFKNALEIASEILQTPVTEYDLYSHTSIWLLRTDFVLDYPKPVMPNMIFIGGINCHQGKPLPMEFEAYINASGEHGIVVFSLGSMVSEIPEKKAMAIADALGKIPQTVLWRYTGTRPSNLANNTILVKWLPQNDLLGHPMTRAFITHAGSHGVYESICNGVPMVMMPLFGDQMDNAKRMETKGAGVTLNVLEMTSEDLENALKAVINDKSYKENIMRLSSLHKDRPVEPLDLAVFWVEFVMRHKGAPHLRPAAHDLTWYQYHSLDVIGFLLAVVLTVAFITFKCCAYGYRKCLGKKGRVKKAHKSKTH
# [3] = Unbound intrinsic glucuronidation clearance in human kidney microsomes at 1 uM after 30 to 60 mins by LC-MS/MS analysis in presence of UDP-glucuronosyltransferase; format: ADME, microsome
# In short: (§1)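 Alamethicin-activated pooled microsomes (HLM 150 donors; HKM 8; HIM 18). Drug at 1 μM final, preincubated 5 min at 37°C in 0.1 M phosphate pH 7.1 with 3.45 mM MgCl2, 1.15 mM EDTA, 115 μM saccharic acid lactone. Started with […] cofactor (5 mM final), 30–60 min. Cofactor-free controls. Parent depletion by LC-MS/MS, single-exponential k. Corrected by HLM-dialysis fu,inc. Duplicates; n=3 (HIM n=1).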
# [4] = Ratio of unbound intrinsic glucuronidation clearance in human kidney microsomes in presence of 1% bovine serum albumin to unbound intrinsic glucuronidation clearance in human kidney microsomes in absence of bovine serum albumin; format: ADME, microsome
# In short: (§2)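 Unbound intrinsic glucuronidation clearance measured by parent-drug depletion in intestinal or kidney microsomes, once with 1% BSA and once without, under otherwise matched conditions (1 μM drug, pH 7.1 phosphate, 5 mM cofactor, 37°C). Each value was corrected for fu,inc. The ratio is the mean clearance with BSA over the mean without.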
# [5] = target: T1, UDP-glucuronosyltransferase 1A9; test: Drug metabolism in human intestinal microsomes assessed as UGT1A9-mediated unbound intrinsic glucuronidation clearance at 1 uM after 30 to 60 mins by LC-MS/MS analysis; format: ADME, Intestine
# [6] = target: T1, UDP-glucuronosyltransferase 1A9; test: Drug metabolism in human liver microsomes assessed as UGT1A9-mediated unbound intrinsic glucuronidation clearance at 1 uM after 30 to 60 mins by LC-MS/MS analysis in presence of 1% bovine serum albumin; format: ADME
# [7] = Drug metabolism in human intestinal microsomes assessed as UGT1A8/2B7-mediated unbound intrinsic glucuronidation clearance at 1 uM after 30 to 60 mins by LC-MS/MS analysis in presence of 2% bovine serum albumin; format: ADME, Intestine
# [8] = Fraction unbound in human plasma
# [9] = Fraction unbound in human intestinal microsomes at 1 uM after 30 to 60 mins by LC-MS/MS analysis; format: ADME, Intestine, Microsome
# [10] = target: T1, UDP-glucuronosyltransferase 1A9; test: Ratio of UGT1A9-mediated unbound intrinsic glucuronidation clearance in human intestinal microsomes to UGT1A9-mediated unbound intrinsic glucuronidation clearance in human liver microsomes at 1 uM in presence of 1% bovine serum albumin; format: ADME
# [11] = target: T1, UDP-glucuronosyltransferase 1A9; test: Drug metabolism in human liver microsomes assessed as UGT1A9-mediated unbound intrinsic glucuronidation clearance at 1 uM after 30 to 60 mins by LC-MS/MS analysis; format: ADME
# [12] = Unbound intrinsic glucuronidation clearance in human intestinal microsomes at 1 uM after 30 to 60 mins by LC-MS/MS analysis in presence of UDP-glucuronosyltransferase and 1% bovine serum albumin; format: ADME, Intestine, Microsome
# Liver microsome [13] = test: Unbound intrinsic glucuronidation clearance in human liver microsomes at 1 uM after 30 to 60 mins by LC-MS/MS analysis in presence of UDP-glucuronosyltransferase; format: ADME; in short: as §1
# [14] = Ratio of drug level blood to plasma in human; format: ADME; details: blood and plasma
# [15] = target: T1, UDP-glucuronosyltransferase 1A9; test: Ratio of UGT1A9-mediated unbound intrinsic glucuronidation clearance in human kidney microsomes to UGT1A9-mediated unbound intrinsic glucuronidation clearance in human liver microsomes at 1 uM; format: ADME
# In short: (§3)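 Unbound intrinsic clearance measured by substrate depletion in kidney and liver microsomes (1 μM drug, 0.1 M phosphate pH 7.1, 5 mM cofactor, 37°C, LC-MS/MS), without or with 1% BSA. Values scaled per g tissue; ratio taken as mean scaled kidney over mean scaled liver value.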
# [16] = Ratio of unbound intrinsic glucuronidation clearance in human intestinal microsomes in presence of 1% bovine serum albumin to unbound intrinsic glucuronidation clearance in human intestinal microsomes in absence of bovine serum albumin; format: ADME, Intestine, Microsome; in short: as §2
# [17] = Unbound intrinsic glucuronidation clearance in human intestinal microsomes at 1 uM after 30 to 60 mins by LC-MS/MS analysis in presence of UDP-glucuronosyltransferase; format: ADME, Intestine, Microsome; in short: as §1
# [18] = target: T1, UDP-glucuronosyltransferase 1A9; test: Ratio of UGT1A9-mediated unbound intrinsic glucuronidation clearance in human kidney microsomes to UGT1A9-mediated unbound intrinsic glucuronidation clearance in human intestinal microsomes at 1 uM; format: ADME
# [19] = Glucuronidation clearance in human liver microsomes in presence of bovine serum albumin; format: ADME
# [20] = target: T1, UDP-glucuronosyltransferase 1A9; test: Ratio of UGT1A9-mediated unbound intrinsic glucuronidation clearance in human intestinal microsomes to UGT1A9-mediated unbound intrinsic glucuronidation clearance in human liver microsomes at 1 uM; format: ADME
# [21] = target: T1, UDP-glucuronosyltransferase 1A9; test: Drug metabolism in human kidney microsomes assessed as UGT1A9-mediated unbound intrinsic glucuronidation clearance at 1 uM after 30 to 60 mins by LC-MS/MS analysis in presence of 1% bovine serum albumin; format: ADME
# Liver microsome [22] = test: Fraction metabolized glucuronidation in human liver microsomes in presence of UDP-glucuronosyltransferase and bovine serum albumin; format: ADME
# Liver microsome [23] = test: Fraction metabolized glucuronidation in human liver microsomes in presence of UDP-glucuronosyltransferase; format: ADME
# [24] = target: T1, UDP-glucuronosyltransferase 1A9; test: Ratio of UGT1A9-mediated unbound intrinsic glucuronidation clearance in human kidney microsomes to UGT1A9-mediated unbound intrinsic glucuronidation clearance in human intestinal microsomes at 1 uM in presence of 1% bovine serum albumin; format: ADME
# [25] = Renal clearance in human; format: ADME, organism-based, Kidney; details: in vivo
# [26] = Fraction unbound in human kidney microsomes at 1 uM after 30 to 60 mins by LC-MS/MS analysis; format: ADME
# [27] = Glucuronidation clearance in human liver microsomes; format: ADME
# [28] = Unbound intrinsic glucuronidation clearance in human kidney microsomes at 1 uM after 30 to 60 mins by LC-MS/MS analysis in presence of UDP-glucuronosyltransferase and 1% bovine serum albumin; format: ADME, microsome
# [29] = Fraction unbound in human liver microsomes at 1 uM after 30 to 60 mins by LC-MS/MS analysis in presence of 1% bovine serum albumin; format: ADME; details: liver microsomes
# Liver microsome [30] = test: Unbound intrinsic glucuronidation clearance in human liver microsomes at 1 uM after 30 to 60 mins by LC-MS/MS analysis in presence of UDP-glucuronosyltransferase and 1% bovine serum albumin; format: ADME
# [31] = Fraction unbound in human liver microsomes at 1 uM after 30 to 60 mins by LC-MS/MS analysis; format: ADME
# [32] = target: T1, UDP-glucuronosyltransferase 1A9; test: Ratio of UGT1A9-mediated unbound intrinsic glucuronidation clearance in human kidney microsomes to UGT1A9-mediated unbound intrinsic glucuronidation clearance in human liver microsomes at 1 uM in presence of 1% bovine serum albumin; format: ADME; in short: as §3
smiles,measurement,setting,value
COc1c(C)c2c(c(O)c1C/C=C(\C)CCC(=O)O)C(=O)OC2 [MYCOPHENOLIC ACID],clearance,[1],2.49 mL/min/kg
same,CL free,[2],3.75 mL/min/g
same,CL free,[3],293 µL/min/mg
same,Ratio,[4],4.9
same,CL free,[5],0.244 mL/min/g
same,CL free,[6],9.32 mL/min/g
same,CL free,[7],0.292 mL/min/g
same,fraction unbound,[8],0.01
same,fraction unbound at 1 µM,[9],0.71
same,Ratio,[10],0.128
same,CL free,[11],3.13 mL/min/g
same,CL free,[12],57.8 µL/min/mg
same,CL free,Liver microsome [13],78.2 µL/min/mg
same,blood plasma ratio,[14],0.6
same,Ratio,[15],1.2
same,Ratio,[16],4.7
same,CL free,[17],11.8 µL/min/mg
same,Ratio,[18],15.4
same,CLhep predicted,[19],3.97 mL/min/kg
same,Ratio,[20],0.078
same,CL free,[21],17.6 mL/min/g
same,Drug metabolism,Liver microsome [22],0.95
same,Drug metabolism,Liver microsome [23],0.95
same,Ratio,[24],14.8
same,CL renal,[25],0.01 mL/min/kg
same,fraction unbound at 1 µM,[26],0.91
same,CLhep predicted,[27],3.97 mL/min/kg
same,CL free,[28],1370 µL/min/mg
same,fraction unbound at 1 µM,[29],0.18
same,CL free,Liver microsome [30],233 µL/min/mg
same,fraction unbound at 1 µM,[31],0.83
same,Ratio,[32],1.89
